Measurements from ChEMBL document CHEMBL1145922, “1,2-benzisoxazole phosphorodiamidates as novel anticancer prodrugs requiring bioreductive activation” (J Med Chem, 2003).

Tests used:
Type in all cases: functional
[1] = species: Rattus norvegicus; assay: Percent inhibition of formation of compound upon incubation of 15 with phenobarbit-induced rat liver microsomal fraction in hypoxic condition in presence of pCMBA at a concentration of 2 mM
Method in brief: (§1)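 Phenobarbital-induced rat liver microsomes; inhibitors SKF-525A (in methanol) or pCMBA (in DMF) at 0–4 mM final. pCMBA preincubated 30 min before NADPH; SKF-525A incubated 15 min with microsomes and NADPH. Hypoxic samples nitrogen-purged. Substrate 2.5 mM added, 30 min at 37 °C. Ketone metabolite by HPLC at 254 nm as percent of substrate; % inhibition relative to no inhibitor. Mean of two experiments.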

[2] = species: Homo sapiens; assay: Percent formation of compound upon incubation of 15 for 60 minutes with human P450 reductase microsomes in hypoxic condition in presence of NADPH and pCMBA at a concentration of 2 mM
Method in brief: (§2)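 Human or rat P450 reductase microsomes at 1 mg/mL protein, substrate 0.25 mM and cofactor 0.5 mM; pCMBA 2 mM where stated. Anaerobic samples purged with nitrogen 15–20 min in septum-sealed vials. 60 min at 37 °C, stopped with ice-cold methanol. Ketone metabolite quantified by HPLC (C-18, methanol/water 50:50, UV 254 nm) as percent of equimolar substrate. Mean of two experiments.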

[3] = species: Rattus norvegicus; assay: Tested for formation of compound upon incubation of compound 15 for 30 minutes with rat liver cystolic fractions in hypoxic condition in the presence of NADPH
Method in brief: (§3)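 Phenobarbital-induced rat liver S-9, microsomal or cytosolic fraction with 5 mM cofactor (NADPH, NADH, benzaldehyde or 2-hydroxypyrimidine) or none. Substrate 2.5 mM final, added from methanol/water 50:50. Hypoxic vials purged with nitrogen 15–20 min. 30 min at 37 °C, quenched with ice-cold methanol. Ketone metabolite by HPLC at 254 nm as percent of equimolar substrate.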

[4] = species: Rattus norvegicus; assay: Percent inhibition of formation of compound upon incubation of 15 with phenobarbit-induced rat liver microsomal fraction in oxic condition in presence of pCMBA at a concentration of 2 mM; method in brief: as §1
[5] = species: Rattus norvegicus; assay: Tested for formation of compound upon incubation of compound 15 for 30 minutes with rat liver subcellular fractions in oxic condition in the presence of 2-hydroxypyrimidine
Method in brief: (§4)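 Phenobarbital-induced rat liver S-9 fraction (2 mL) with 5 mM cofactor (NADPH, NADH, benzaldehyde or 2-hydroxypyrimidine), substrate 2.5 mM final, added in methanol/water 50:50; aerobic, 30 min at 37 °C. Quenched with ice-cold methanol, proteins spun down, supernatant analysed by reverse-phase C-18 HPLC, UV 254 nm; ketone metabolite given as percent of equimolar substrate; three experiments.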

[6] = species: Rattus norvegicus; assay: Tested for formation of compound upon incubation of compound 15 for 30 minutes with rat liver subcellular fractions in hypoxic condition in the presence of benzaldehyde; method in brief: as §3
[7] = species: Rattus norvegicus; assay: Tested for formation of compound upon incubation of compound 15 for 30 minutes with rat liver microsomal fractions in oxic condition in the presence of NADPH; method in brief: as §3
[8] = species: Rattus norvegicus; assay: Tested for formation of compound upon incubation of compound 15 for 30 minutes with rat liver subcellular fractions in oxic condition in the presence of NADH; method in brief: as §4
[9] = species: Rattus norvegicus; assay: Tested for formation of compound upon incubation of compound 15 for 30 minutes with rat liver microsomal fractions in hypoxic condition in the presence of NADPH; method in brief: as §3
[10] = species: Rattus norvegicus; assay: Percent formation of compound upon incubation of 15 with phenobarbit-induced rat liver microsomal fraction in hypoxic condition in presence of pCMBA at a concentration of 2 mM; method in brief: as §1
[11] = species: Rattus norvegicus; assay: Percent inhibition of formation of compound upon incubation of 15 with phenobarbit-induced rat liver microsomal fraction in hypoxic condition in presence of SKF-525A at a concentration of 4 mM; method in brief: as §1
[12] = species: Rattus norvegicus; assay: Percent inhibition of formation of compound upon incubation of 15 with phenobarbit-induced rat liver microsomal fraction in hypoxic condition in presence of pCMBA at a concentration of 4 mM; method in brief: as §1
[13] = species: Rattus norvegicus; assay: Percent inhibition of formation of compound upon incubation of 15 with phenobarbit-induced rat liver microsomal fraction in oxic condition in presence of SKF-525A at a concentration of 4 mM; method in brief: as §1
[14] = species: Rattus norvegicus; assay: Percent formation of compound upon incubation of 15 for 60 minutes with rat P450 reductase microsomes in oxic condition in presence of NADPAH; method in brief: as §2
[15] = species: Rattus norvegicus; assay: Percent inhibition of formation of compound upon incubation of 15 with phenobarbit-induced rat liver microsomal fraction in hypoxic condition in presence of pCMBA at a concentration of 1 mM; method in brief: as §1
[16] = species: Rattus norvegicus; assay: Percent formation of compound upon incubation of 15 with phenobarbit-induced rat liver microsomal fraction in oxic condition in presence of pCMBA at a concentration of 0 mM; method in brief: as §1
[17] = species: Rattus norvegicus; assay: Percent formation of compound upon incubation of 15 with phenobarbit-induced rat liver microsomal fraction in oxic condition in presence of pCMBA at a concentration of 4 mM; method in brief: as §1
[18] = species: Rattus norvegicus; assay: Percent formation of compound upon incubation of 15 with phenobarbit-induced rat liver microsomal fraction in oxic condition in presence of SKF-525A at a concentration of 1 mM; method in brief: as §1
[19] = species: Rattus norvegicus; assay: Percent formation of compound upon incubation of 15 with phenobarbit-induced rat liver microsomal fraction in hypoxic condition in presence of pCMBA at a concentration of 0 mM; method in brief: as §1
[20] = species: Rattus norvegicus; assay: Percent formation of compound upon incubation of 15 with phenobarbit-induced rat liver microsomal fraction in oxic condition in presence of SKF-525A at a concentration of 2 mM; method in brief: as §1
[21] = species: Homo sapiens; assay: Percent formation of compound upon incubation of 15 for 60 minutes with human P450 reductase microsomes in hypoxic condition in presence of NADPH; method in brief: as §2
[22] = species: Rattus norvegicus; assay: Percent inhibition of formation of compound upon incubation of 15 with phenobarbit-induced rat liver microsomal fraction in hypoxic condition in presence of SKF-525A at a concentration of 1 mM; method in brief: as §1
[23] = species: Rattus norvegicus; assay: Tested for formation of compound upon incubation of compound 15 for 30 minutes with rat liver subcellular fractions in hypoxic condition in the presence of NADH; method in brief: as §3
[24] = species: Rattus norvegicus; assay: Tested for formation of compound upon incubation of compound 15 for 30 minutes with uninduced rat liver S-9 fractions in hypoxic condition in the absence of cofactor
Method in brief: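 Uninduced rat liver S-9 (22.5 mg/mL protein, 2 mL) with 5 mM NADPH or no cofactor, substrate 2.5 mM final; hypoxic samples nitrogen-purged 15–20 min in septum-sealed vials, else aerobic; 30 min at 37 °C. Methanol quench, centrifugation, C-18 HPLC with UV 254 nm; metabolite as percent of equimolar substrate. NADPH runs three experiments, no-cofactor runs two.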

[25] = species: Rattus norvegicus; assay: Tested for formation of compound upon incubation of compound 15 for 30 minutes with rat liver cystolic fractions in oxic condition in the absence of cofactor; method in brief: as §3
[26] = species: Rattus norvegicus; assay: Percent formation of compound upon incubation of 15 with phenobarbit-induced rat liver microsomal fraction in oxic condition in presence of pCMBA at a concentration of 2 mM; method in brief: as §1
[27] = species: Rattus norvegicus; assay: Percent inhibition of formation of compound upon incubation of 15 with phenobarbit-induced rat liver microsomal fraction in oxic condition in presence of pCMBA at a concentration of 4 mM; method in brief: as §1
[28] = species: Rattus norvegicus; assay: Percent formation of compound upon incubation of 15 with phenobarbit-induced rat liver microsomal fraction in hypoxic condition in presence of SKF-525A at a concentration of 4 mM; method in brief: as §1

CCC(=O)c1ccccc1O was tested, and the inhibition [1] was 99%, the Formation [2] was 0.6% and the Formation [3] was 3.6%. For the same compound, the inhibition [4] was 99%, the Formation [5] was 0.6% and the Formation [6] was 2%. For the same compound, the Formation [7] was 73%, the Formation [8] was 14.8% and the Formation [9] was 93%. It also gave a Formation [10] of 1.2%, an inhibition [11] of 36% and an inhibition [12] of 99%. It also gave an inhibition [13] of 40%, a Formation [14] of 1.5% and an inhibition [15] of 99%. The Formation [16] was 68.8%, the Formation [17] was 0.7% and the Formation [18] was 36.9%. For the same compound, the Formation [19] was 93.2%, the Formation [20] was 38.5% and the Formation [21] was 1.7%. It also gave an inhibition [22] of 23%, a Formation [23] of 28.5% and a Formation [24] of 0.9%. The Formation [25] was 0.4%, the Formation [26] was 0.5% and the inhibition [27] was 99%. It also gave a Formation [28] of 45%.
